The target of experiment [1] is T1, Polyunsaturated fatty acid lipoxygenase ALOX15B (Rattus norvegicus, UniProt Q8K4F2).
T1 sequence (Q8K4F2 whole entry): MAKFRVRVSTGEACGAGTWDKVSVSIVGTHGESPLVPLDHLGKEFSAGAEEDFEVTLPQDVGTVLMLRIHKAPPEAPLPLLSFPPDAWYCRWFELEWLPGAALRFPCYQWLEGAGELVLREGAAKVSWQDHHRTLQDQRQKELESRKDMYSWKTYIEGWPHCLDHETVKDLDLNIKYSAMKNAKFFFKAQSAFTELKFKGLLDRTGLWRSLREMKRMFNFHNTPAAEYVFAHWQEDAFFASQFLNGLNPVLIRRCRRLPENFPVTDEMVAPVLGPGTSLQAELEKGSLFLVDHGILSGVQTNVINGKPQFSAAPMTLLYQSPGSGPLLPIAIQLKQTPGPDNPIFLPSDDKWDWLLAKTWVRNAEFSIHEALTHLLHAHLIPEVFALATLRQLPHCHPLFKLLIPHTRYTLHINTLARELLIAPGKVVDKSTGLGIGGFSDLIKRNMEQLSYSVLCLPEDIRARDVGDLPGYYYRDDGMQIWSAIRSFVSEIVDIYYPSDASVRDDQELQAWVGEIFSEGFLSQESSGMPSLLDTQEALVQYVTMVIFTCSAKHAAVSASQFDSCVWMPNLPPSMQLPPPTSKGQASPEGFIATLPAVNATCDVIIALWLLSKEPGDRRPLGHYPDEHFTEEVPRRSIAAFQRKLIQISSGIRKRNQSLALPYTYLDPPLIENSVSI
As to the kind of experiment: Inhibitory activity against 15-lipoxygenase in rat polymorphonuclear leukocytes. It counts as cell-based. In a few lines: (§1)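 Heparinized rat blood; PMNLs isolated by Ficoll/Hypaque gradient and hypotonic hemolysis, washed thrice in Hanks' solution, resuspended at 2 × 10^7 cells/mL in 1/15 M phosphate buffer pH 8.2 (>94% neutrophils, <1% platelets). Cells sonicated at 4 °C, given 1 mM CaCl2, incubated with [14C]arachidonic acid (0.2 µCi) 20 min at 37 °C; stopped by HCl acidification to pH 3.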

For experiment [2], the target named is 12-lipoxygenase (Rattus norvegicus, UniProt F1LQ70). Put plainly: Inhibitory activity against 12-lipoxygenase in rat platelet rich plasma. Format: cell-free.
Experiment [3] concerns the target T2, Polyunsaturated fatty acid 5-lipoxygenase (Rattus norvegicus, UniProt P12527).
T2 sequence (P12527 whole entry): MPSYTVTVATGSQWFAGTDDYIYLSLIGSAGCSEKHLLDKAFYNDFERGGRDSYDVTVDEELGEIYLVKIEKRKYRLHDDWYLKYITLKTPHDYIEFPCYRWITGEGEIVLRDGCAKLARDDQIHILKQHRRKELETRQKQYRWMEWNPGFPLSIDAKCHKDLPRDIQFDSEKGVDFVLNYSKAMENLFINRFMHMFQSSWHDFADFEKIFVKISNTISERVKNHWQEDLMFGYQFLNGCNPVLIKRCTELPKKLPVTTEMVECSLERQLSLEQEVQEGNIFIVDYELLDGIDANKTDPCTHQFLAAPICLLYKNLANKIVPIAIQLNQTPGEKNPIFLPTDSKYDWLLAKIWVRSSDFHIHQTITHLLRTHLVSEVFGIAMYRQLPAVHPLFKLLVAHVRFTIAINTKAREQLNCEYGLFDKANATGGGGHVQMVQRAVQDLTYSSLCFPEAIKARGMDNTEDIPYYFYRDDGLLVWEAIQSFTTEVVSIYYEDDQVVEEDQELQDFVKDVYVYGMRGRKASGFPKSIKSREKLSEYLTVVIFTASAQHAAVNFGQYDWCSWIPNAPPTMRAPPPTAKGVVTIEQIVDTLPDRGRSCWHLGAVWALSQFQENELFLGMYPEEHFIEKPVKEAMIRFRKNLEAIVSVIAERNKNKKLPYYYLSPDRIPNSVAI
As to the kind of experiment: Inhibitory activity against 5-lipoxygenase in rat polymorphonuclear leukocytes. It counts as cell-based. Put shortly: as §1

12-lipoxygenase, sequence (F1LQ70 whole entry, looked up): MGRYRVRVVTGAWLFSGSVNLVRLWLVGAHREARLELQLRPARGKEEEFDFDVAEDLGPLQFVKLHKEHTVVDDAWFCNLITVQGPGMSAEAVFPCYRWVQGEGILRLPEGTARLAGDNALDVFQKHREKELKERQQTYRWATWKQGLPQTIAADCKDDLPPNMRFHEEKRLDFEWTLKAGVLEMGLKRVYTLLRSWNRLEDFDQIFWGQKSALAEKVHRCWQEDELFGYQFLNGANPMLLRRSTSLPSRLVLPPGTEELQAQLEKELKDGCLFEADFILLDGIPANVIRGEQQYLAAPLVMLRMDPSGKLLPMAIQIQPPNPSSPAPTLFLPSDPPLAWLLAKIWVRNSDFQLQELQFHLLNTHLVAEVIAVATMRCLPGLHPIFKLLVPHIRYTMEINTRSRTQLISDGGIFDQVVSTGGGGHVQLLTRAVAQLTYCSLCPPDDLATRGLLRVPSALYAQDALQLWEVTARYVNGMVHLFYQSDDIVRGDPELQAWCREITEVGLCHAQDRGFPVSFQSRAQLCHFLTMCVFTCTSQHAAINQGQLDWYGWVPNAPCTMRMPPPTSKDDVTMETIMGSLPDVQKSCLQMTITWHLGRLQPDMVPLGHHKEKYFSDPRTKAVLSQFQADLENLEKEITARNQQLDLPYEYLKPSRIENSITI

In the case of `N#C/C(=C\c1ccc(O)c(O)c1)C(=O)OCCc1ccccc1`, the IC50 (as a rule, the midpoint of a concentration-inhibition curve) came out at 430 nM in experiment [1], 51 nM in experiment [2] and 160 nM in experiment [3].
`O=c1cc(-c2ccccc2)oc2cc(O)c(O)c(O)c12` [BAICALEIN]: the IC50 in experiment [1] was 260 nM; in experiment [2], 15 nM.
For the compound `N#C/C(=C\c1ccc(O)c(O)c1)C(=O)OCCCCCCCCn1ccnc1`, the figures for the IC50 in experiment [1], in experiment [2] and in experiment [3] were > 10000 nM, 180 nM and > 10000 nM, respectively.
For `N#C/C(=C\c1ccc(O)c(O)c1)C(=O)OCCCc1cccnc1`, the IC50 in experiment [1] was 3930 nM; in experiment [2], 470 nM; in experiment [3], > 10000 nM.
Consider `N#C/C(=C\c1ccc(O)c(O)c1)C(=O)OCCCc1ccccc1`, for which the IC50 in experiment [1] is 1400 nM; in experiment [2] it was 53 nM; in experiment [3], 160 nM.
Regarding `N#C/C(=C\c1ccc(O)c(O)c1)C(=O)OCCCCc1ccccc1`, the 50% inhibitory concentration (IC50) in experiment [1] came to 3590 nM; in experiment [2], 470 nM; in experiment [3], 220 nM.
`N#C/C(=C\c1ccc(O)c(O)c1)C(=O)OCCc1cccs1`: the IC50 was 500 nM in experiment [1], 13 nM in experiment [2] and 90 nM in experiment [3].
With `CCOC(=O)/C(C#N)=C/c1ccc(O)c(O)c1`, the figures for the IC50 in experiment [1], in experiment [2] and in experiment [3] were 330 nM, 33 nM and > 10000 nM, respectively.
As for `COc1ccccc1CCOC(=O)/C(C#N)=C/c1ccc(O)c(O)c1`, the IC50 worked out at 1620 nM in experiment [1], 64 nM in experiment [2] and 140 nM in experiment [3].
With `N#C/C(=C\c1ccc(O)c(O)c1)C(=O)OC/C=C/c1ccccc1`, the IC50 in experiment [1] was found to be 3330 nM; in experiment [2], 63 nM; in experiment [3] it was 1890 nM.

The values above are taken from ChEMBL document CHEMBL1125679, “Novel caffeic acid derivatives: extremely potent inhibitors of 12-lipoxygenase” (J Med Chem, 1991).
